The record followed here is ChEMBL document CHEMBL1144241, “Deuterium isotope effects for the oxidation of 1-methyl-3-phenyl-3-pyrrolinyl analogues by monoamine oxidase B” (Bioorg Med Chem, 2008).

The nature of data set [1]: Metabolic stability in (R)-deprenyl pre-inactivated baboon liver mitochondrial fraction assessed as pyrrolyl oxidation product at 50 uM after 10 mins by HPLC analysis. It counts as ADME, Papio.
Data set [2] relates to Papio. Put plainly: Activity of baboon liver mitochondrial MAOB per mg of mitochondria by HPLC/UV analysis. The method, boiled down: (§1)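 Enzyme source was baboon liver mitochondria (no MAO-A inactivation), at 0.15 mg protein/mL in 100 mM sodium phosphate, pH 7.4. Substrate oxalate salts were tested at eight concentrations, 12.5–2000 µM, for 10 min at 37 °C, then stopped with trichloroacetic acid and centrifuged. Pyrrolyl products were measured by HPLC-UV at 270 nm against calibration curves. Initial rates were fitted to Michaelis–Menten, in triplicate, mean ± SEM.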

The subject of data set [3] is Papio. Put plainly: Activity of baboon liver mitochondrial MAOB per mg of mitochondria assessed as oxidation of 1-methyl-3-(4-fluorophenyl-3-pyrroline by HPLC/UV analysis. The conditions noted are these: tested as the 2H-labelled form. The method in brief: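 Baboon liver mitochondrial fraction as MAO-B source (no MAO-A activity; protein by Bradford), 0.15 mg protein/mL, in 100 mM sodium phosphate pH 7.4. Substrate as oxalate salt at eight concentrations, 12.5–2000 µM. Incubated 10 min at 37 °C; stopped with trichloroacetic acid. Pyrrolyl product quantified by HPLC-UV at 270 nm against calibration curve. Triplicates; Michaelis–Menten fit for Km and Vmax (nmol/min-mg mitochondria).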

Data set [4] has as its system Papio. Put plainly: Activity of baboon liver mitochondrial MAOB by HPLC/UV analysis. The method, boiled down: as §1
In data set [5] the test system is Papio. In words: Deuterium isotope effect on Vmax/Km for baboon liver mitochondrial MAOB assessed as oxidation of 1-methyl-3-(4-fluorophenyl-3-pyrroline by HPLC/UV analysis. Conditions: tested as the 2H-labelled form.
The test system of data set [6] is Papio. In words: Ratio of Vmax to Km for baboon liver mitochondrial MAOB assessed as oxidation of 1-methyl-3-phenyl-3-pyrroline by HPLC/UV analysis. The conditions noted are these: tested as the 2H-labelled form. The method, boiled down: as §1
The subject of data set [7] is Papio. In words: Activity of baboon liver mitochondrial MAOB per mg of mitochondria assessed as oxidation of 1-methyl-3-phenyl-3-pyrroline by HPLC/UV analysis. Conditions: tested as the 2H-labelled form. The method in brief:
as §1

Data set [8] can be described thus: Metabolic stability in (R)-deprenyl pre-inactivated baboon liver mitochondrial fraction assessed as oxidation to 1-methyl-3-phenylpyrrole. It counts as ADME, Papio.

Take `[2H]C1=C(c2ccccc2)C([2H])([2H])N(C)C1([2H])[2H]`: the Activity in data set [1] was determined as 2.6%.

For `CN1CC=C(c2ccc(F)cc2)C1`, the maximum rate (Vmax) in the data set on Papio [2] stood at 15.7 nmol/min; in the data set on Papio [2] (tested as the 2H-labelled form), 3.96 nmol/min. The D(Km) isotope effect in the data set with Papio [3] was 1.19. Moreover, the D(Vmax) isotope effect in the data set on Papio [3] is 3.98. Further, the Km in the data set with Papio [4] turned out to be 87.2 µM; with Papio [4] (tested as the 2H-labelled form), 73.8 µM. Besides, the D(Vmax/Km) isotope effect with Papio [5] was 3.37.

`CN1CC=C(c2ccccc2)C1`: in the data set on Papio [6], the Vmax/Km stood at 5.71 nmol/min.µM. Further, the figures for the Vmax in the data set on Papio [2], in the data set on Papio [2] (tested as the 2H-labelled form) and in the data set with Papio [7] were 9.07 nmol/min, 2.11 nmol/min and 4.29 nmol/min, respectively. For the same molecule, the results for the Km in the data set on Papio [7], with Papio [4] and in the data set with Papio [4] (tested as the 2H-labelled form) were 0.8 µM, 118 µM and 157 µM, respectively. Further, in data set [8], the Activity is 8.4%.
